# Measurements reported in ChEMBL document CHEMBL2046437, “In vitro stability and in vivo anti-inflammatory efficacy of synthetic jasmonates” (Bioorg Med Chem, 2012).
# pEC50: −log10 of the molar value. Activity calls are given as the source filed them. The calls are words filed in the database; no cut-off is given here.
# Legend:
# RAW264.7 [1] = assay: Antiinflammatory activity in LPS-activated mouse RAW264.7 cells assessed as inhibition of nitric oxide production incubated for 24 hrs by ELISA; assay type: functional, cell-based; conditions: RAW264.7, 24 h, in the assay text read “by Griess reagent method” for “by ELISA”
# How it was run: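 RAW264.7 macrophages (DMEM, 10% FBS, penicillin/streptomycin, 37 °C, 5% CO2) treated with LPS plus compounds for 24 h. Nitrite in supernatant measured by Griess reagent (10 min, room temperature, dark), absorbance 540 nm, quantified against sodium nitrite standard curve. EC50 reported from triplicate experiments, mean ± SD.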
# Rattus norvegicus [2] = assay: Antiinflammatory activity in Sprague-Dawley rat assessed as inhibition of carrageenan-induced paw edema at 50 mg/kg, ip dosed 30 mins before carrageenan challenge; assay type: functional, organism-based; design: dose 50 mg/kg
# How it was run: (§1)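 Male Sprague–Dawley rats (140–160 g, 5 weeks old) received a single intraperitoneal dose in 5% cremophor/5% ethanol in PBS, with vehicle as control. 30 min later, 0.1 mL of 1% carrageenan in saline was injected subplantar into the right hind paw, with saline in the left. Paw volume was measured by plethysmometer at 0, 0.5, 1, 2, 4, 6 and 24 h.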
# RAW264.7 [3] = assay: Selectivity index, ratio of TC50 for mouse RAW264.7 cells to EC50 for antiinflammatory activity in LPS-activated mouse RAW264.7 cells; assay type: functional
# Rattus norvegicus [4] = assay: Antiinflammatory activity in Sprague-Dawley rat assessed as inhibition of carrageenan-induced paw edema at 50 mg/kg, ip dosed 30 mins before carrageenan challenge measured at 24 hrs post carrageenan challenge; assay type: functional; how it was run: as §1
# [5] = Cytotoxicity in mouse RAW264.7 cells after 24 hrs by MTT assay; assay type: cell-based; conditions: read-out: TC50
# How it was run: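 RAW264.7 cells in DMEM with 10% FBS were treated for 24 h, then incubated with MTT for 4 h. Formazan was dissolved in DMSO for 30 min and absorbance read at 540 nm. TC50 reported as mean ± SD of triplicate experiments.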
# Rattus norvegicus [6] = assay: Antiinflammatory activity in Sprague-Dawley rat assessed as inhibition of carrageenan-induced paw edema at 50 mg/kg, ip dosed 30 mins before carrageenan challenge measured before 6 hrs post carrageenan challenge; assay type: functional, organism-based; design: dose 50 mg/kg; how it was run: as §1
# [7] = Stability in presence of porcine liver esterase assessed as esterase-mediated compound hydrolysis by measuring ratio of intact compounds and their corresponding acids in pH 7.4 phosphate buffer at 37 degC at 30 mins post incubation by RP-HPLC; assay type: ADME; conditions: pig, isolated protein, pH 7.4, 0.5 h
# How it was run: (§2)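 About 0.5 mg ester was incubated with 50 µL porcine liver esterase stock in 0.01 M phosphate buffer (pH 7.4, 1 mL) plus 10 µL acetone at 37 °C. Intact ester/acid peak-area ratio given as mean ± SD of two experiments.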
# [8] = Stability in presence of porcine liver esterase assessed as esterase-mediated compound hydrolysis by measuring ratio of intact compounds and their corresponding acids in pH 7.4 phosphate buffer at 37 degC at 60 mins post incubation by RP-HPLC; assay type: ADME; conditions: pig, isolated protein, pH 7.4, 1 h; how it was run: as §2
# Rattus norvegicus [9] = assay: Antiinflammatory activity in Sprague-Dawley rat assessed as inhibition of carrageenan-induced paw edema at 25 mg/kg, ip dosed 30 mins before carrageenan challenge measured at 24 hrs post carrageenan challenge; assay type: functional; conditions: route intraperitoneal; how it was run: as §1
# Rattus norvegicus [10] = assay: Antiinflammatory activity in Sprague-Dawley rat assessed as inhibition of carrageenan-induced paw edema at 25 mg/kg, ip dosed 30 mins before carrageenan challenge measured before 6 hrs post carrageenan challenge; assay type: functional, organism-based; design: dose 25 mg/kg; how it was run: as §1
Structure (SMILES),pEC50 (RAW264.7 [1]),Activity (Rattus norvegicus [2]),Ratio (RAW264.7 [3]),inhibition in vivo at 50 mg/kg (Rattus norvegicus [4]; route intraperitoneal) [%],CC50 at 24 h [5] [µM],Activity (Rattus norvegicus [6]),Ratio [7],Ratio [8],inhibition (Rattus norvegicus [4]),inhibition in vivo at 25 mg/kg (Rattus norvegicus [9]) [%],Activity (Rattus norvegicus [10])
CC/C=C\C[C@H]1C(=O)C(Cl)=C[C@H]1CC(=O)OCCO,6.24,Active,10.8,62.4,6.25,inactive,–,–,–,–,–
CC/C=C\C[C@H]1C(=O)C(Cl)=C[C@H]1CC(=O)OC1CCCCC1,6.19,–,14.9,–,9.69,–,–,–,–,–,–
CC/C=C\C[C@H]1C(=O)C=C[C@H]1CC(=O)OCCC,4.64,–,1,–,35,–,0,–,–,–,–
CC/C=C\C[C@H]1C(=O)C=C[C@H]1CC(=O)OC(C)(C)C,4.70,–,1,–,33,–,11.2,9.8,–,–,–
CC/C=C\C[C@H]1C(=O)C(Cl)=C[C@H]1CC(=O)OC(C)(C)C,6.08,Active,13.9,–,11.5,inactive,–,–,Active,–,–
CC/C=C\C[C@H]1C(=O)C=C[C@H]1CC(=O)OCCOCCOC,4.48,–,5,–,161,–,0.3,0,–,–,–
CC/C=C\C[C@H]1C(=O)C=C[C@H]1CC(=O)OCCOCCO,4.44,–,5,–,166,–,5.9,3.1,–,–,–
CC/C=C\C[C@H]1C(=O)C=C[C@H]1CC(=O)OC(C)CC (stereo not given in full),4.66,–,2,–,53,–,0.4,0.1,–,–,–
CC/C=C\C[C@H]1C(=O)C=C[C@H]1CC(=O)Oc1ccc(O)cc1,4.64,–,2,–,49,–,0,–,–,–,–
CC/C=C\C[C@H]1C(=O)C=C[C@H]1CC(=O)OCCCCC,4.60,–,1,–,37,–,0,–,–,–,–
CC/C=C\C[C@H]1C(=O)C=C[C@H]1CC(=O)OCCOCCOCCO,4.38,–,4,–,162,–,7.6,3.5,–,–,–
CC/C=C\C[C@H]1C(=O)C=C[C@H]1CC(=O)OCC,4.70,–,7,–,146,–,0,–,–,–,–
CC/C=C\C[C@H]1C(=O)C=C[C@H]1CC(=O)Oc1ccccc1,4.48,–,5,–,158,–,0,–,–,–,–
CC/C=C\C[C@H]1C(=O)C=C[C@H]1CC(=O)Oc1ccccc1OC,4.49,–,5,–,161,–,0,–,–,–,–
CC/C=C\C[C@H]1C(=O)C=C[C@H]1CC(=O)OCCO,4.62,–,7,–,161,–,1.7,0.7,–,–,–
COc1ccc2c(c1)c(CC(=O)O)c(C)n2C(=O)c1ccc(Cl)cc1 [INDOMETHACIN],–,–,–,–,–,–,–,–,–,57.1,Active
CC/C=C\C[C@H]1C(=O)C=C[C@H]1CC(=O)OCCOCCOCCOC,4.46,–,5,–,163,–,0.3,0,–,–,–
CC/C=C\C[C@H]1C(=O)C=C[C@H]1CC(=O)OC1CCCCC1,4.66,–,2,–,31,–,4.1,1.1,–,–,–
CC/C=C\C[C@H]1C(=O)C=C[C@H]1CC(=O)OC(C)COC (stereo not given in full),4.64,–,7,–,161,–,0.5,0.2,–,–,–
CC/C=C\C[C@H]1C(=O)C=C[C@H]1CC(=O)OCCCC,4.64,–,1,–,31,–,0,–,–,–,–
CC/C=C\C[C@H]1C(=O)C=C[C@H]1CC(=O)OCc1ccccc1,4.70,–,1,–,31,–,0.2,0,–,–,–
CC/C=C\C[C@H]1C(=O)C=C[C@H]1CC(=O)OCCOC,4.57,–,6,–,160,–,0.1,0,–,–,–
CC/C=C\C[C@H]1C(=O)C=C[C@H]1CC(=O)OC(C)c1ccccc1 (stereo not given in full),4.74,–,2,–,31,–,1.4,0.4,–,–,–
CC/C=C\CC1C(=O)C=CC1CC(=O)OC (stereo not given),4.72,–,7,–,140,–,0.1,0,–,–,–
CC/C=C\C[C@H]1C(=O)C=C[C@H]1CC(=O)OC(C)C,4.70,–,3,–,58,–,0.5,0.1,–,–,–
